Test results published in article PMC11525735 (ACS Omega, 2024).

Experiments:
[1] = test system: MDA-MB-231 cells; experiment: In vitro fluorescence imaging of Cy5.5-A11; type: cell-based; conditions: 6 h
Summary of the method: (§1)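 Cells (5×10^4; kept in DMEM or RPMI-1640 with 10% FBS) were plated in chamber slides and cultured 24 h. They were then exposed to 10 nM Cy5.5-labelled test peptide at 37 °C for 6 h; blocking wells also received 1 μM unlabelled peptide. After three PBS washes, cells were fixed in 4% paraformaldehyde for 20 min and DAPI-stained. Images were taken by laser confocal microscopy.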

[2] = test system: H460 cells; experiment: In vitro fluorescence imaging of Cy5.5-A11; type: cell-based; conditions: 6 h
Summary of the method: as §1

[3] = test system: A375 cells; experiment: In vitro fluorescence imaging of Cy5.5-A11; type: cell-based; conditions: 6 h
Summary of the method: as §1

[4] = test system: MDA-MB-231 xenografts; experiment: In vivo NIF whole-body imaging of tumor-bearing mice; parameters: species or system BALB/c nu/nu nude mice; conditions: MDA-MB-231 xenograft, 1 nM Cy5.5-A11 i.v.
Summary of the method: (§2)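 Five-week-old female nude mice carried right-shoulder subcutaneous xenografts (5×10^6 cells). At 100 mm³, 1 nM Cy5.5-labelled test peptide was given i.v. (n = 3). Whole-body NIR imaging followed at 0.5, 1, 2, 3, 4, 5, 6 and 24 h p.i. with a Cy5.5 filter set, 1 s exposure, f/stop 4 and fixed illumination, in p/s/cm²/sr. Tumour-to-muscle ratio came from ROI mean intensities; mean ± SD.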

[5] = test system: H460 xenografts; experiment: as above; parameters: species or system BALB/c nu/nu nude mice; conditions: H460 xenograft, 1 nM Cy5.5-A11 i.v.
Summary of the method: as §2

[6] = test system: A375 xenografts; experiment: as above; parameters: species or system BALB/c nu/nu nude mice; conditions: A375 xenograft, 1 nM Cy5.5-A11 i.v.
Summary of the method: as §2

[7] = test system: MDA-MB-231 tumor-bearing mice; experiment: Ex vivo biodistribution study; type: in vivo, BALB/c nu/nu nude mice; conditions: 4 h p.i.
Summary of the method: (§3)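 Five-week-old female nude mice carried subcutaneous right-shoulder xenografts (5×10^6 cells), including xenografts from stable shRNA PD-L1-knockdown lines. At 100 mm³ tumour volume, mice received 1 nM Cy5.5-labelled test peptide i.v., with or without 1 μM unlabelled peptide (n = 3). Mice were killed at 4 h p.i. Tumour, brain, heart, lung, liver, stomach, intestine, spleen, kidney and muscle were imaged ex vivo through a Cy5.5 filter set. Average fluorescence per specimen was taken by ROI; mean ± SD.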

[8] = test system: H460 tumor-bearing mice; experiment: Ex vivo biodistribution study; type: in vivo, BALB/c nu/nu nude mice; conditions: 4 h p.i.
Summary of the method: as §3

[9] = test system: A375 tumor-bearing mice; experiment: Ex vivo biodistribution study; type: in vivo, BALB/c nu/nu nude mice; conditions: 4 h p.i.
Summary of the method: as §3

[10] = test system: PD-L1; conditions: various cancer cells; cited from earlier work
[11] = 0.5-6 h p.i., ROI analysis, n = 3

Cy5.5-EYVQTVKSSKG [Cy5.5-A11]
fluorescent signal of cells, blocking with unlabeled A11 ([1]; MDA-MB-231, 10 nM Cy5.5-A11 + 1 μM unlabeled A11, 37 °C, confocal microscopy): successfully blocked
fluorescent signal of cells ([1]; MDA-MB-231, 10 nM Cy5.5-A11, 37 °C, laser confocal microscopy, nonblocking): robust fluorescent signal
fluorescent signal in PD-L1 knockdown versus shNC control cells ([1]; MDA-MB-231 stable PD-L1 shRNA knockdown and shNC control, 10 nM Cy5.5-A11, 37 °C, confocal microscopy): seen in shNC control cells but not PD-L1 knockdown cancer cells
fluorescent signal of cells, blocking with unlabeled A11 ([2]; H460, 10 nM Cy5.5-A11 + 1 μM unlabeled A11, 37 °C, confocal microscopy): successfully blocked
fluorescent signal of cells ([2]; H460, 10 nM Cy5.5-A11, 37 °C, laser confocal microscopy, nonblocking): robust fluorescent signal
fluorescent signal in PD-L1 knockdown versus shNC control cells ([2]; H460 stable PD-L1 shRNA knockdown and shNC control, 10 nM Cy5.5-A11, 37 °C, confocal microscopy): seen in shNC control cells but not PD-L1 knockdown cancer cells
fluorescent signal of cells, blocking with unlabeled A11 ([3]; A375, 10 nM Cy5.5-A11 + 1 μM unlabeled A11, 37 °C, confocal microscopy): successfully blocked
fluorescent signal of cells ([3]; A375, 10 nM Cy5.5-A11, 37 °C, laser confocal microscopy, nonblocking): robust fluorescent signal
fluorescent signal in PD-L1 knockdown versus shNC control cells ([3]; A375 stable PD-L1 shRNA knockdown and shNC control, 10 nM Cy5.5-A11, 37 °C, confocal microscopy): seen in shNC control cells but not PD-L1 knockdown cancer cells
tumor-to-muscle fluorescence signal ratio [4, 11]: High
tumor-specific fluorescence signal at 24 h p.i. ([4]; 24 h p.i.): distinctly visible
time of peak tumor-specific fluorescence signal ([4]; n = 3): 2 h p.i.
tumor-to-muscle fluorescence signal ratio [5, 11]: High
tumor-specific fluorescence signal at 24 h p.i. ([5]; 24 h p.i.): distinctly visible
time of peak tumor-specific fluorescence signal ([5]; n = 3): 2 h p.i.
tumor-to-muscle fluorescence signal ratio [6, 11]: High
tumor-specific fluorescence signal at 24 h p.i. ([6]; 24 h p.i.): distinctly visible
time of peak tumor-specific fluorescence signal ([6]; n = 3): 2 h p.i.
ex vivo uptake in the xenografts with excessive unlabeled A11 ([7]; MDA-MB-231, blocking group, 1 nM Cy5.5-A11 + 1 μM unlabeled A11 i.v.): obviously reduced
ex vivo uptake of the probe in the xenografts ([7]; MDA-MB-231, nonblocking group, 1 nM Cy5.5-A11 i.v., ex vivo fluorescence, ROI): significant uptake
ex vivo fluorescent signal in xenografts of cancer cells with PD-L1 knockdown ([7]; PD-L1 knockdown MDA-MB-231, 1 nM Cy5.5-A11 i.v.): dramatically decreased
ex vivo uptake in the xenografts with excessive unlabeled A11 ([8]; H460, blocking group, 1 nM Cy5.5-A11 + 1 μM unlabeled A11 i.v.): obviously reduced
ex vivo uptake of the probe in the xenografts ([8]; H460, nonblocking group, 1 nM Cy5.5-A11 i.v., ex vivo fluorescence, ROI): significant uptake
ex vivo fluorescent signal in xenografts of cancer cells with PD-L1 knockdown ([8]; PD-L1 knockdown H460, 1 nM Cy5.5-A11 i.v.): dramatically decreased
ex vivo uptake in the xenografts with excessive unlabeled A11 ([9]; A375, blocking group, 1 nM Cy5.5-A11 + 1 μM unlabeled A11 i.v.): obviously reduced
ex vivo uptake of the probe in the xenografts ([9]; A375, nonblocking group, 1 nM Cy5.5-A11 i.v., ex vivo fluorescence, ROI): significant uptake
organ uptake (biodistribution) ([9]; A375 tumor-bearing mice, three groups (nonblocking, blocking, PD-L1 KD), ex vivo fluorescence, ROI): higher in the liver and kidney than that in other organs
ex vivo fluorescent signal in xenografts of cancer cells with PD-L1 knockdown ([9]; PD-L1 knockdown A375, 1 nM Cy5.5-A11 i.v.): dramatically decreased

EYVQTVKSSKG [A11]
action on PD-L1 [10]: binds and degrades PD-L1
